From ChEMBL document CHEMBL1268917, “Synthesis and biological evaluation of radio-iodinated benzimidazoles as SPECT imaging agents for NR2B subtype of NMDA receptor” (Bioorg Med Chem, 2010)

How the values were obtained:
Blood [1] = assay: Biodistribution in ddY mouse blood assessed per gram of tissue at 14.8 kBq, iv after 5 mins; type: ADME, organism-based; conditions: in vivo
How it was run: (§1)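 Killed at set times after injection; organs and blood removed, weighed, gamma counted. Data as % injected dose per gram tissue, mean SD, n = 5–6.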

Lung [2] = assay: Biodistribution in ddY mouse lung assessed per gram of tissue at 14.8 kBq, iv after 30 mins; type: ADME, organism-based; conditions: in vivo, 0.5 h
How it was run: (§2)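 Radioiodinated tracer (14.8 kBq) injected via tail vein into male ddY mice (6 weeks, 30–35 g). Organs removed at set times after injection, weighed and gamma-counted; uptake expressed as % injected dose per gram tissue, mean ± SD, n = 5–6.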

Pancreas [3] = assay: Biodistribution in ddY mouse pancreas assessed per gram of tissue at 14.8 kBq, iv after 360 mins; type: ADME, organism-based; conditions: in vivo, 6 h; how it was run: as §2
Heart [4] = assay: Biodistribution in ddY mouse heart assessed per gram of tissue at 14.8 kBq, iv after 5 mins; type: ADME, organism-based; conditions: in vivo; how it was run: as §1
Liver [5] = assay: Biodistribution in ddY mouse liver assessed per gram of tissue at 14.8 kBq, iv after 5 mins; type: ADME, organism-based; conditions: in vivo; how it was run: as §1
Lung [6] = assay: Biodistribution in ddY mouse lung assessed per gram of tissue at 14.8 kBq, iv after 5 mins; type: ADME, organism-based; conditions: in vivo; how it was run: as §2
Blood [7] = assay: Biodistribution in ddY mouse blood assessed per gram of tissue at 148 kBq, iv after 180 mins in presence of 200 mg/kg, iv of probenecid administered 30 mins before compound challenge (reference value: 0.46 +/- 0.07 %); type: ADME, organism-based; parameters: dose 200 mg/kg, route intravenous; conditions: in vivo, 3 h
Blood [8] = assay: Biodistribution in ddY mouse blood assessed per gram of tissue at 14.8 kBq, iv after 60 mins; type: ADME, organism-based; conditions: in vivo, 1 h; how it was run: as §1
Stomach [9] = assay: Biodistribution in ddY mouse stomach assessed per gram of tissue at 14.8 kBq, iv after 5 mins; type: ADME, organism-based; conditions: in vivo; how it was run: as §2
Blood [10] = assay: Biodistribution in ddY mouse blood assessed per gram of tissue at 14.8 kBq, iv after 30 mins; type: ADME, organism-based; conditions: in vivo, 0.5 h; how it was run: as §1
Brain [11] = assay: Biodistribution in ddY mouse brain assessed per gram of tissue at 14.8 kBq, iv after 30 mins; type: ADME, organism-based; conditions: in vivo, 0.5 h; how it was run: as §1
Kidney [12] = assay: Biodistribution in ddY mouse kidney assessed per gram of tissue at 14.8 kBq, iv after 30 mins; type: ADME, organism-based; conditions: in vivo, 0.5 h; how it was run: as §1
Liver [13] = assay: Biodistribution in ddY mouse liver assessed per gram of tissue at 14.8 kBq, iv after 0.5 mins; type: ADME, organism-based; conditions: in vivo; how it was run: as §1
Pancreas [14] = assay: Biodistribution in ddY mouse pancreas assessed per gram of tissue at 14.8 kBq, iv after 0.5 mins; type: ADME, organism-based; conditions: in vivo; how it was run: as §2
Liver [15] = assay: Biodistribution in ddY mouse liver assessed per gram of tissue at 14.8 kBq, iv after 180 mins; type: ADME, organism-based; conditions: in vivo, 3 h; how it was run: as §1
Spleen [16] = assay: Biodistribution in ddY mouse spleen assessed per gram of tissue at 14.8 kBq, iv after 60 mins; type: ADME, organism-based; conditions: in vivo, 1 h; how it was run: as §2
Spleen [17] = assay: Biodistribution in ddY mouse spleen assessed per gram of tissue at 14.8 kBq, iv after 30 mins; type: ADME, organism-based; conditions: in vivo, 0.5 h; how it was run: as §2
Kidney [18] = assay: Biodistribution in ddY mouse kidney assessed per gram of tissue at 148 kBq, iv after 180 mins in presence of 200 mg/kg, iv of probenecid administered 30 mins before compound challenge (reference value: 6.29 +/- 1.47 %); conditions: in vivo, 3 h
Kidney [19] = assay: Biodistribution in ddY mouse kidney assessed per gram of tissue at 14.8 kBq, iv after 5 mins; type: ADME, organism-based; conditions: in vivo; how it was run: as §1
Spleen [20] = assay: Biodistribution in ddY mouse spleen assessed per gram of tissue at 14.8 kBq, iv after 360 mins; type: ADME, organism-based; conditions: in vivo, 6 h; how it was run: as §2
Liver [21] = assay: Biodistribution in ddY mouse liver assessed per gram of tissue at 148 kBq, iv after 180 mins in presence of 200 mg/kg, iv of probenecid administered 30 mins before compound challenge (reference value: 19.13 +/- 2.09 %); conditions: in vivo, 3 h
Blood [22] = assay: Biodistribution in ddY mouse blood assessed per gram of tissue at 14.8 kBq, iv after 360 mins; type: ADME, organism-based; conditions: in vivo, 6 h; how it was run: as §1
Stomach [23] = assay: Biodistribution in ddY mouse stomach assessed per gram of tissue at 14.8 kBq, iv after 360 mins; type: ADME, organism-based; conditions: in vivo, 6 h; how it was run: as §2
Liver [24] = assay: Biodistribution in ddY mouse liver assessed per gram of tissue at 148 kBq, iv after 180 mins in presence of 50 mg/kg, iv of cyclosporin A administered 30 mins before compound challenge (reference value: 16.20 +/- 1.34 %); type: ADME, organism-based; parameters: dose 50 mg/kg, route intravenous; conditions: in vivo, 3 h
Intestine [25] = assay: Biodistribution in ddY mouse intestine assessed per gram of tissue at 14.8 kBq, iv after 180 mins; type: ADME, organism-based; conditions: in vivo, 3 h; how it was run: as §1
Brain [26] = assay: Biodistribution in ddY mouse brain assessed per gram of tissue at 14.8 kBq, iv after 180 mins; type: ADME, organism-based; conditions: in vivo, 3 h; how it was run: as §1
Liver [27] = assay: Biodistribution in ddY mouse liver assessed per gram of tissue at 14.8 kBq, iv after 360 mins; type: ADME, organism-based; conditions: in vivo, 6 h; how it was run: as §1
Lung [28] = assay: Biodistribution in ddY mouse lung assessed per gram of tissue at 14.8 kBq, iv after 60 mins; type: ADME, organism-based; conditions: in vivo, 1 h; how it was run: as §2
Kidney [29] = assay: Biodistribution in ddY mouse kidney assessed per gram of tissue at 14.8 kBq, iv after 180 mins; type: ADME, organism-based; conditions: in vivo, 3 h; how it was run: as §1
Stomach [30] = assay: Biodistribution in ddY mouse stomach assessed per gram of tissue at 14.8 kBq, iv after 60 mins; type: ADME, organism-based; conditions: in vivo, 1 h; how it was run: as §2
Pancreas [31] = assay: Biodistribution in ddY mouse pancreas assessed per gram of tissue at 14.8 kBq, iv after 5 mins; type: ADME, organism-based; conditions: in vivo; how it was run: as §2
Spleen [32] = assay: Biodistribution in ddY mouse spleen assessed per gram of tissue at 14.8 kBq, iv after 0.5 mins; type: ADME, organism-based; conditions: in vivo; how it was run: as §2
Pancreas [33] = assay: Biodistribution in ddY mouse pancreas assessed per gram of tissue at 14.8 kBq, iv after 60 mins; type: ADME, organism-based; conditions: in vivo, 1 h; how it was run: as §2
Blood [34] = assay: Biodistribution in ddY mouse blood assessed per gram of tissue at 14.8 kBq, iv after 180 mins; type: ADME, organism-based; conditions: in vivo, 3 h; how it was run: as §1
Kidney [35] = assay: Biodistribution in ddY mouse kidney assessed per gram of tissue at 148 kBq, iv after 180 mins in presence of 50 mg/kg, iv of cyclosporin A administered 30 mins before compound challenge (reference value: 4.49 +/- 1.34 %); type: ADME, organism-based; parameters: dose 50 mg/kg, route intravenous; conditions: in vivo, 3 h
Stomach [36] = assay: Biodistribution in ddY mouse stomach assessed per gram of tissue at 14.8 kBq, iv after 0.5 mins; type: ADME, organism-based; conditions: in vivo; how it was run: as §2
Lung [37] = assay: Biodistribution in ddY mouse lung assessed per gram of tissue at 14.8 kBq, iv after 180 mins; type: ADME, organism-based; conditions: in vivo, 3 h; how it was run: as §2
Brain [38] = assay: Biodistribution in ddY mouse brain assessed per gram of tissue at 14.8 kBq, iv after 60 mins; type: ADME, organism-based; conditions: in vivo, 1 h; how it was run: as §1
Kidney [39] = assay: Biodistribution in ddY mouse kidney assessed per gram of tissue at 14.8 kBq, iv after 0.5 mins; type: ADME, organism-based; conditions: in vivo; how it was run: as §1
Pancreas [40] = assay: Biodistribution in ddY mouse pancreas assessed per gram of tissue at 14.8 kBq, iv after 30 mins; type: ADME, organism-based; conditions: in vivo, 0.5 h; how it was run: as §2
Heart [41] = assay: Biodistribution in ddY mouse heart assessed per gram of tissue at 14.8 kBq, iv after 30 mins; type: ADME, organism-based; conditions: in vivo, 0.5 h; how it was run: as §1
Intestine [42] = assay: Biodistribution in ddY mouse intestine assessed per gram of tissue at 14.8 kBq, iv after 30 mins; type: ADME, organism-based; conditions: in vivo, 0.5 h; how it was run: as §1
Heart [43] = assay: Biodistribution in ddY mouse heart assessed per gram of tissue at 14.8 kBq, iv after 60 mins; type: ADME, organism-based; conditions: in vivo, 1 h; how it was run: as §1
Spleen [44] = assay: Biodistribution in ddY mouse spleen assessed per gram of tissue at 14.8 kBq, iv after 180 mins; type: ADME, organism-based; conditions: in vivo, 3 h; how it was run: as §2

Oc1ccc2nc(CN3CCC(Cc4ccc([125I])cc4)CC3)[nH]c2c1
Drug uptake (Blood [1]): 1.15 % ID/g
Drug uptake (Lung [2]): 8.16 % ID/g
Drug uptake (Pancreas [3]): 8.76 % ID/g
Drug uptake (Heart [4]): 5.39 % ID/g
Drug uptake (Liver [5]): 25.03 % ID/g
Drug uptake (Lung [6]): 14.48 % ID/g
Drug uptake (Blood [7]): 0.41 % ID/g
Drug uptake (Blood [8]): 0.75 % ID/g
Drug uptake (Stomach [9]): 1.93 % ID/g
Drug uptake (Blood [10]): 0.67 % ID/g
Drug uptake (Brain [11]): 0.44 % ID/g
Drug uptake (Kidney [12]): 11.2 % ID/g
Drug uptake (Liver [13]): 14.68 % ID/g
Drug uptake (Pancreas [14]): 0.49 % ID/g
Drug uptake (Liver [15]): 32.22 % ID/g
Drug uptake (Spleen [16]): 4.65 % ID/g
Drug uptake (Spleen [17]): 5.91 % ID/g
Drug uptake (Kidney [18]): 4.2 % ID/g
Drug uptake (Kidney [19]): 12.2 % ID/g
Drug uptake (Spleen [20]): 3.79 % ID/g
Drug uptake (Liver [21]): 20 % ID/g
Drug uptake (Blood [22]): 0.28 % ID/g
Drug uptake (Stomach [23]): 2.17 % ID/g
Drug uptake (Liver [24]): 15.2 % ID/g
Drug uptake (Intestine [25]): 4.55 % ID/g
Drug uptake (Brain [26]): 0.56 % ID/g
Drug uptake (Liver [27]): 30.16 % ID/g
Drug uptake (Lung [28]): 7.54 % ID/g
Drug uptake (Kidney [29]): 7.74 % ID/g
Drug uptake (Stomach [30]): 2.16 % ID/g
Drug uptake (Pancreas [31]): 5.74 % ID/g
Drug uptake (Spleen [32]): 0.5 % ID/g
Drug uptake (Pancreas [33]): 6.35 % ID/g
Drug uptake (Blood [34]): 0.3 % ID/g
Drug uptake (Kidney [35]): 4.8 % ID/g
Drug uptake (Stomach [36]): 0.72 % ID/g
Drug uptake (Lung [37]): 4.75 % ID/g
Drug uptake (Brain [38]): 0.48 % ID/g
Drug uptake (Kidney [39]): 5.35 % ID/g
Drug uptake (Pancreas [40]): 6.1 % ID/g
Drug uptake (Heart [41]): 2.31 % ID/g
Drug uptake (Intestine [42]): 2.39 % ID/g
Drug uptake (Heart [43]): 1.87 % ID/g
Drug uptake (Spleen [44]): 4.25 % ID/g
